B1: Osa-1-4 twister ribozyme (parent)
chain: CCGCCUAACACUGCCAAUGCCGGUCCCAAGCCCGGAUAAAAGUGGAGGGGGCGG

In the data set the parent is B1. The data set can be described thus: self-cleavage, relative activity (ratio to wild type); higher = more cleavage; co-transcriptional. An outline of the steps:
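The 48 positions downstream of the cleavage site in a DNA template for a 54-nucleotide Oryza sativa twister ribozyme carried 97 % wild-type base and 1 % of each other base. After in vitro transcription (2 h, 37 °C) with co-transcriptional self-cleavage, the RNA was reverse-transcribed with a template-switching oligonucleotide, PCR-amplified and deep-sequenced. Relative activity is the fraction cleaved, judged by reads with or without upstream sequence and normalised to wild type.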
With CCGCCUAACACUGCCAAUGCCGGUCCCAAGCCCGGAUAAGAGUGGAGGGGGGGG [A40G C52G], the self-cleavage was determined as 0.65.

For the variant CCGCCUAACACUGCCAAUGCCGGUCCCAAGCCCGGAUAAGAGUGGAGGGGGUGG [A40G C52U], the self-cleavage is 0.94.

Consider CCGCCUAACACUGCCAAUGCCGGUCCCAAGCCCGGAUAAGAGUGGAGGGGGAGG [A40G C52A], for which the self-cleavage is 0.52.

Consider CCGCCUAACACUGGCAAUGCCGGUCCCAAGCCCGGAUAAGAGUGGAGGGGGCGG [A40G C14G], for which the self-cleavage worked out at 0.11.

As to CCGCCUAACACUGUCAAUGCCGGUCCCAAGCCCGGAUAAGAGUGGAGGGGGCGG [A40G C14U], the self-cleavage worked out at 0.2.

Turning to CCGCCUAACACUGACAAUGCCGGUCCCAAGCCCGGAUAAGAGUGGAGGGGGCGG [A40G C14A], the self-cleavage was 0.4.

Consider CCGCCUAACAUUGCCAAUGCCGGUCCCAAGCCCGGAUAAGAGUGGAGGGGGCGG [A40G C11U], for which the self-cleavage was found to be 0.32.

With CCGCCUAACAGUGCCAAUGCCGGUCCCAAGCCCGGAUAAGAGUGGAGGGGGCGG [A40G C11G], the self-cleavage was 0.13.

For CCGCCUAACACUGCCAAUGCCGGUCCAAAGCCCGGAUAAGAGUGGAGGGGGCGG [A40G C27A], the self-cleavage amounted to 0.11.

Consider CCGCCUAACACUGCCAAUGCCGGUCCUAAGCCCGGAUAAGAGUGGAGGGGGCGG [A40G C27U], for which the self-cleavage was 0.11.

As for CCGCCUAACACUGCCAAUGCCGGUCCGAAGCCCGGAUAAGAGUGGAGGGGGCGG [A40G C27G], the self-cleavage stood at 0.09.

As to CCGCCUAACACUGCCAAUGCCGGUUCCAAGCCCGGAUAAGAGUGGAGGGGGCGG [A40G C25U], the self-cleavage was 0.14.

Regarding CCGCCUAACACUGCCAAUGCCGGUACCAAGCCCGGAUAAGAGUGGAGGGGGCGG [A40G C25A], the self-cleavage stood at 0.06.

CCGCCUAACACUGCCAAUGCCGGUGCCAAGCCCGGAUAAGAGUGGAGGGGGCGG [A40G C25G]: the self-cleavage was found to be 0.06.

In the case of CCGCCUAACACUGCCAAUGCCGGUCACAAGCCCGGAUAAGAGUGGAGGGGGCGG [A40G C26A], the self-cleavage stood at 0.05.

On to CCGCCUAACACUGCCAAUGCCGGUCUCAAGCCCGGAUAAGAGUGGAGGGGGCGG [A40G C26U], for which the self-cleavage is 0.13.

With CCGCCUAACACUGCCAAUGCCGGUCGCAAGCCCGGAUAAGAGUGGAGGGGGCGG [A40G C26G], the self-cleavage is 0.14.

As for CCGCCUAACACUGCCAAUUCCGGUCCCAAGCCCGGAUAAGAGUGGAGGGGGCGG [A40G G19U], the self-cleavage is 0.11.

With CCGCCUAACACUGCCAAUACCGGUCCCAAGCCCGGAUAAGAGUGGAGGGGGCGG [A40G G19A], the self-cleavage is 0.18.

For the variant CCGCCUAACACUGCCAAUCCCGGUCCCAAGCCCGGAUAAGAGUGGAGGGGGCGG [A40G G19C], the self-cleavage is 0.07.

CCGCCUAACACUGCCAAUGCCGGUCCCAACCCCGGAUAAGAGUGGAGGGGGCGG [A40G G30C]: the self-cleavage came out at 0.04.

Regarding CCGCCUAACACUGCCAAUGCCGGUCCCAAACCCGGAUAAGAGUGGAGGGGGCGG [A40G G30A], the self-cleavage was determined as 0.03.

Consider CCGCCUAACACUGCAAAUGCCGGUCCCAAGCCCGGAUAAGAGUGGAGGGGGCGG [A40G C15A], for which the self-cleavage was 0.13.

CCGCCUAACACUGCUAAUGCCGGUCCCAAGCCCGGAUAAGAGUGGAGGGGGCGG [A40G C15U]: the self-cleavage is 0.13.

As for CCGCCUAACACUGCGAAUGCCGGUCCCAAGCCCGGAUAAGAGUGGAGGGGGCGG [A40G C15G], the self-cleavage came to 0.14.

For CCGCCUAACACUGCCAAUGCCGUUCCCAAGCCCGGAUAAGAGUGGAGGGGGCGG [A40G G23U], the self-cleavage came out at 0.05.

Turning to CCGCCUAACACUGCCAAUGCCGCUCCCAAGCCCGGAUAAGAGUGGAGGGGGCGG [A40G G23C], the self-cleavage came to 0.06.

On to CCGCCUAACACUGCCAAUGCCGAUCCCAAGCCCGGAUAAGAGUGGAGGGGGCGG [A40G G23A], for which the self-cleavage stood at 0.12.

Regarding CCGCCUAACACUGCCAAUGCCUGUCCCAAGCCCGGAUAAGAGUGGAGGGGGCGG [A40G G22U], the self-cleavage is 0.16.

As to CCGCCUAACACUGCCAAUGCCCGUCCCAAGCCCGGAUAAGAGUGGAGGGGGCGG [A40G G22C], the self-cleavage came to 0.06.

Regarding CCGCCUAACACUGCCAAUGCCAGUCCCAAGCCCGGAUAAGAGUGGAGGGGGCGG [A40G G22A], the self-cleavage was 0.46.

With CCGCCUAACACUGCCAAUGCCGGUCCCAAGCCGGGAUAAGAGUGGAGGGGGCGG [A40G C33G], the self-cleavage amounted to 0.06.

On to CCGCCUAACACUGCCAAUGCCGGUCCCAAGCCAGGAUAAGAGUGGAGGGGGCGG [A40G C33A], for which the self-cleavage worked out at 0.08.

On to CCGCCUAACACUGCCAAUGCCGGUCCCAAGCCUGGAUAAGAGUGGAGGGGGCGG [A40G C33U], for which the self-cleavage was found to be 0.15.

In the case of CCGCCUAACACUCCCAAUGCCGGUCCCAAGCCCGGAUAAGAGUGGAGGGGGCGG [A40G G13C], the self-cleavage is 0.03.

Take CCGCCUAACACUACCAAUGCCGGUCCCAAGCCCGGAUAAGAGUGGAGGGGGCGG [A40G G13A]: the self-cleavage was determined as 0.06.

Consider CCGCCUAACACUUCCAAUGCCGGUCCCAAGCCCGGAUAAGAGUGGAGGGGGCGG [A40G G13U], for which the self-cleavage amounted to 0.02.

With CCGCCUAACACUGCCAAUGCCGGUCCCAAGCGCGGAUAAGAGUGGAGGGGGCGG [A40G C32G], the self-cleavage amounted to 0.1.

Consider CCGCCUAACACUGCCAAUGCCGGUCCCAAGCUCGGAUAAGAGUGGAGGGGGCGG [A40G C32U], for which the self-cleavage is 0.09.

Take CCGCCUAACACUGCCAAUGCCGGUCCCAAGCACGGAUAAGAGUGGAGGGGGCGG [A40G C32A]: the self-cleavage was found to be 0.06.

Regarding CCGCCUAACACUGCCAAUGCGGGUCCCAAGCCCGGAUAAGAGUGGAGGGGGCGG [A40G C21G], the self-cleavage is 0.08.

Consider CCGCCUAACACUGCCAAUGCAGGUCCCAAGCCCGGAUAAGAGUGGAGGGGGCGG [A40G C21A], for which the self-cleavage stood at 0.25.

CCGCCUAACACUGCCAAUGCUGGUCCCAAGCCCGGAUAAGAGUGGAGGGGGCGG [A40G C21U]: the self-cleavage turned out to be 0.79.

In the case of CCGCCUAACACUGCCAAUGCCGGUCCCAAGGCCGGAUAAGAGUGGAGGGGGCGG [A40G C31G], the self-cleavage worked out at 0.08.

Regarding CCGCCUAACACUGCCAAUGCCGGUCCCAAGACCGGAUAAGAGUGGAGGGGGCGG [A40G C31A], the self-cleavage is 0.03.

Consider CCGCCUAACACUGCCAAUGCCGGUCCCAAGUCCGGAUAAGAGUGGAGGGGGCGG [A40G C31U], for which the self-cleavage stood at 0.16.

Regarding CCGCCUAACACUGCCAAUGGCGGUCCCAAGCCCGGAUAAGAGUGGAGGGGGCGG [A40G C20G], the self-cleavage is 0.1.

For CCGCCUAACACUGCCAAUGUCGGUCCCAAGCCCGGAUAAGAGUGGAGGGGGCGG [A40G C20U], the self-cleavage amounted to 0.91.

In the case of CCGCCUAACACUGCCAAUGACGGUCCCAAGCCCGGAUAAGAGUGGAGGGGGCGG [A40G C20A], the self-cleavage came out at 0.78.

The values are drawn from the RNAGym collection of RNA variant scans (doi:10.1002/anie.201605470).
